Test results reported in ChEMBL document CHEMBL4049451, “Exploring the Role of N6-Substituents in Potent Dual Acting 5'-C-Ethyltetrazolyladenosine Derivatives: Synthesis, Binding, Functional Assays, and Antinociceptive Effects in Mice ∇” (J Med Chem, 2017).

Key:
[1] = target: T1, Adenosine receptor A3 (Rattus norvegicus, UniProt P28647); test: Displacement of [3H]NECA from recombinant rat adenosine A3 receptor expressed in CHO cell membranes after 3 hrs by microbeta scintillation counting
T1 sequence (P28647 whole entry): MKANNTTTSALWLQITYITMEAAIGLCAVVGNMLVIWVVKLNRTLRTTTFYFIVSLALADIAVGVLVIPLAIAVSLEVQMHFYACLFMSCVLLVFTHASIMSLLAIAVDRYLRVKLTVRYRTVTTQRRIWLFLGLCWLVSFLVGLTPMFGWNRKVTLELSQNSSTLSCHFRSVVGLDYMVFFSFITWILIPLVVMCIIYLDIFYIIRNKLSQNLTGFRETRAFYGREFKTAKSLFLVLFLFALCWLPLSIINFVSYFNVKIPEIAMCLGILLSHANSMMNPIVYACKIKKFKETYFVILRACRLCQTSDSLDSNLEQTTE
Outline: (§1)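 CHO membranes with stable human A1, A2A, A3 or rat A3 (1000g then 100 000g spin, stored -80 °C). Competition: hA1 1 nM [3H]CCPA, nonspecific with 1 mM theophylline; hA2A 10 nM [3H]NECA; hA3 1 nM [3H]HEMADO; rA3 30 nM [3H]NECA; latter three nonspecific with 100 μM R-PIA.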

[2] = target: T2, Adenosine receptor A1 (Homo sapiens) (UniProt P30542); test: Agonist activity at recombinant human adenosine A1 receptor expressed in CHO cell membranes assessed as inhibition of forskolin-stimulated adenylyl cyclase activity after 10 mins relative to CCPA; assay type: functional, cell-based
T2 sequence (whole entry): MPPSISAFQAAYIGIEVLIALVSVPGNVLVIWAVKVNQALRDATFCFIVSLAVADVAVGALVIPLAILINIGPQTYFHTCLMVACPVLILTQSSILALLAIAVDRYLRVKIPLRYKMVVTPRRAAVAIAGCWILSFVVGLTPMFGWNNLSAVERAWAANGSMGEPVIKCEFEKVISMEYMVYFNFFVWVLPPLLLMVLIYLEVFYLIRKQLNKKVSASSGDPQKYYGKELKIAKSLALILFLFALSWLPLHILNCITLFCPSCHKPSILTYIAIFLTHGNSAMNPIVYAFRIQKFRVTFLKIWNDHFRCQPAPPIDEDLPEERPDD
Outline: (§2)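 hA1 in CHO cell membranes (single high-speed spin, resuspended in 50 mM Tris/HCl pH 7.4, used immediately); agonist inhibition of forskolin-stimulated adenylyl cyclase; efficacy relative to CCPA as reference full agonist (100%). Geometric means with 95% confidence intervals, n = 3.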

[3] = target: T3, Adenosine receptor A1 (Homo sapiens, UniProt P30542); test: Agonist activity at recombinant human adenosine A1 receptor expressed in CHO cell membranes assessed as inhibition of forskolin-stimulated adenylyl cyclase activity after 10 mins in presence of [alpha-32P]ATP; assay type: functional, cell-based; outline: as §2
T3 sequence (P30542 whole entry): T2 sequence (whole entry)

[4] = target: Adenosine receptors; A1 & A3 (Homo sapiens) (UniProt P30542+P0DMS8); test: Selectivity ratio of Ki for recombinant human adenosine A3 receptor expressed in CHO cell membranes to Ki for recombinant human adenosine A1 receptor expressed in CHO cell membranes; assay type: cell-based; outline: as §1
[5] = target: T4, Adenosine receptor A2a (Homo sapiens, UniProt P29274); test: Agonist activity at recombinant human adenosine A2A receptor expressed in CHO cell membranes assessed as stimulation of adenylyl cyclase activity relative to NECA; assay type: functional, cell-based
Outline: (§3)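 hA2A or hA2B in CHO cell membranes (one high-speed spin, pellet in 50 mM Tris/HCl pH 7.4, used immediately); agonist stimulation of adenylyl cyclase gives EC50; partial agonism judged as efficacy against 100 μM NECA as full agonist. Geometric means, 95% confidence intervals, n = 3.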

[6] = target: T3, Adenosine receptor A1; test: Displacement of [3H]CCPA from recombinant human adenosine A1 receptor expressed in CHO cell membranes after 3 hrs by microbeta scintillation counting; outline: as §1
[7] = target: T5, Adenosine receptor A3 (Homo sapiens, UniProt P0DMS8); test: Displacement of [3H]HEMADO from recombinant human adenosine […] receptor expressed in CHO cell membranes after 3 hrs by microbeta scintillation counting; outline: as §1
T5 sequence (P0DMS8 whole entry): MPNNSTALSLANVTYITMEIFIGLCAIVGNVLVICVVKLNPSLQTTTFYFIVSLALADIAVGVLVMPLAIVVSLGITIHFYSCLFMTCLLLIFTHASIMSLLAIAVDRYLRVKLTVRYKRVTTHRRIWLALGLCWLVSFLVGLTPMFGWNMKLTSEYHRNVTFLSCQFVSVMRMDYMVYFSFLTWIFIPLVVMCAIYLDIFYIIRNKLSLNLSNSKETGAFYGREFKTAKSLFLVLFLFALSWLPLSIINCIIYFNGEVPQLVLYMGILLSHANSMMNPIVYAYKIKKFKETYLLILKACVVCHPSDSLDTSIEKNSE

[8] = species on record: Homo sapiens; test: Selectivity ratio of Ki for recombinant human adenosine A2A receptor expressed in CHO cell membranes to Ki for recombinant human adenosine A3 receptor expressed in CHO cell membranes; assay type: cell-based; outline: as §1
[9] = target: T4, Adenosine receptor A2a; test: Displacement of [3H]NECA from recombinant human adenosine A2A receptor expressed in CHO cell membranes after 3 hrs by microbeta scintillation counting; outline: as §1
[10] = species on record: Homo sapiens; test: Selectivity ratio of Ki for recombinant human adenosine A2A receptor expressed in CHO cell membranes to Ki for recombinant human adenosine A1 receptor expressed in CHO cell membranes; assay type: cell-based; outline: as §1
[11] = target: T5, Adenosine receptor A3; test: Antagonist activity at recombinant human adenosine A3 receptor expressed in CHO cell membranes assessed as reversal of NECA-mediated inhibition of adenylyl cyclase activity after 10 mins by [alpha-32P]ATP assay; assay type: functional, cell-based
[12] = target: T6, Adenosine receptor A2b (Homo sapiens, UniProt P29275); test: Agonist activity at recombinant human adenosine A2B receptor expressed in CHO cell membranes assessed as stimulation of adenylyl cyclase activity by [alpha-32P]ATP assay; assay type: functional, cell-based; outline: as §3
T6 sequence (P29275 whole entry): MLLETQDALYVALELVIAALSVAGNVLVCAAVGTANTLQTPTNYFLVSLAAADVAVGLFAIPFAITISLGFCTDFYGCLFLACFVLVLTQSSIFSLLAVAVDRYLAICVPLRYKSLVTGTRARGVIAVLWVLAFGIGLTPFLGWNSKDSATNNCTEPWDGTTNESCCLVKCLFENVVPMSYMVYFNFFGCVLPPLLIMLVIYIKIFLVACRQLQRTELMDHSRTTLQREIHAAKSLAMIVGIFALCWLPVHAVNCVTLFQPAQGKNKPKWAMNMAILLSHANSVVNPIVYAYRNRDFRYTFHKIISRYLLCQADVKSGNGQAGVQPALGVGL

[13] = target: T7, Adenosine receptor A2b (Homo sapiens) (UniProt P29275); test: Agonist activity at recombinant human adenosine A2B receptor expressed in CHO cell membranes assessed as stimulation of adenylyl cyclase activity relative to NECA; assay type: functional, cell-based; outline: as §3
T7 sequence (whole entry): T6 sequence (P29275 whole entry)

[14] = target: T4, Adenosine receptor A2a; test: Agonist activity at recombinant human adenosine A2A receptor expressed in CHO cell membranes assessed as stimulation of adenylyl cyclase activity by [alpha-32P]ATP assay; assay type: functional, cell-based; outline: as §3

T4 sequence (P29274 whole entry): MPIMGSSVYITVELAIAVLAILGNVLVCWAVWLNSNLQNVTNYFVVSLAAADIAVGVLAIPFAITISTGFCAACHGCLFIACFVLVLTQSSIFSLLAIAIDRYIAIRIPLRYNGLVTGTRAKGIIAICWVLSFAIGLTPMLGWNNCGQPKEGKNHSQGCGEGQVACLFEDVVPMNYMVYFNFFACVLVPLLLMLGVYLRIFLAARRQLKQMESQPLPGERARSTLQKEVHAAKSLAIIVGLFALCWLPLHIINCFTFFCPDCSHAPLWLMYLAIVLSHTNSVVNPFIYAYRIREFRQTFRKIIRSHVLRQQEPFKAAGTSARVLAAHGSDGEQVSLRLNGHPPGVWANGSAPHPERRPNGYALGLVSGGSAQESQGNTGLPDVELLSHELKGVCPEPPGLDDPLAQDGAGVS

Row | Compound | Ki [1] [nM] | Efficacy [2] [%] | EC50 [3] [nM] | Ratio Ki [4] | Efficacy [5] [%] | Ki [6] [nM] | Ki [7] [nM] | Ratio Ki [8] | Ki [9] [nM] | Ratio Ki [10] | EC50 [11] [nM] | EC50 [12] [nM] | Efficacy [13] [%] | EC50 [14] [nM]
1 | CCn1nnc([C@H]2O[C@@H](n3cnc4c(N)nc(Cl)nc43)[C@H](O)[C@@H]2O)n1 | 212 |  |  |  |  |  |  |  |  |  |  |  |  | 
2 | CCn1nnc([C@H]2O[C@@H](n3cnc4c(N)ncnc43)[C@H](O)[C@@H]2O)n1 | 228 |  |  |  |  |  |  |  |  |  |  |  |  | 
3 | CCn1nnc([C@H]2O[C@@H](n3cnc4c(NCc5cccs5)nc(Cl)nc43)[C@H](O)[C@@H]2O)n1 |  | > 90 | 222 | 0.26 | > 90 | 6.02 | 1.59 | 180 | 286 | 47 | 44.7 | 2140 | > 90 | 38.4
4 | CCn1nnc([C@H]2O[C@@H](n3cnc4c(NCc5ccco5)nc(Cl)nc43)[C@H](O)[C@@H]2O)n1 |  | > 90 | 341 | 0.17 | > 90 | 7.64 | 1.31 | 506 | 663 | 87 | 52.4 | 2570 | > 90 | 60.2
5 | CCn1nnc([C@H]2O[C@@H](n3cnc4c(NCC5CC5)nc(Cl)nc43)[C@H](O)[C@@H]2O)n1 |  | > 90 | 7.21 | 0.66 | > 90 | 0.454 | 0.313 | 1100 | 329 | 725 | 14.4 | 1960 | > 90 | 28.6
6 | CCn1nnc([C@H]2O[C@@H](n3cnc4c(NCc5cccc(Cl)c5)nc(Cl)nc43)[C@H](O)[C@@H]2O)n1 |  | > 90 | 116 | 0.14 | > 90 | 2.71 | 0.387 | 282 | 110 | 40 | 7.61 | 2390 | > 90 | 16
7 | CCn1nnc([C@H]2O[C@@H](n3cnc4c(NCc5cccc(F)c5)nc(Cl)nc43)[C@H](O)[C@@H]2O)n1 |  | > 90 | 239 | 0.13 | > 90 | 6.04 | 0.806 | 299 | 242 | 40 | 31.5 | 2230 | > 90 | 31.3
8 | CCn1nnc([C@H]2O[C@@H](n3cnc4c(NCc5cccc(Br)c5)nc(Cl)nc43)[C@H](O)[C@@H]2O)n1 |  | > 90 | 72.8 | 0.19 | > 90 | 1.79 | 0.345 | 171 | 58.2 | 32 | 9.64 | 1650 | > 90 | 13.3
